# PubChem BioAssay AID588703 (Broad Institute, 2011)
# Activity calls are given as the source filed them. How the calls were made is not given here.
# Tested on: HMLE_shTWIST viability, CellTiter-Glo luminescence, 72 h
# Assay: cytotoxicity toward TWIST-knockdown HMLE CSC-like cells – cell-based, CellTiter-Glo luminescence, dry powder, dose response (AID 588703)
# Details: not given
# Summary of the method: (§1)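 Material: HMLE_shTWIST stable human breast line, EMT-induced, CSC-like | Quantity: 1000 cells/well | Buffer or medium: Screening medium without serum | Timing: Compound added 24 h after seeding, then 72 h exposure | Measured by: CellTiter-Glo luminescence | Controls: DMSO-only wells as negative control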
row,SMILES,AC50 [nM]
1,Cc1cc(Cl)ccc1OCC(=O)N/N=C/c1ccc[nH]1,1600
2,CC(C)(C)c1ccc2c(c1)OC(C(=O)N/N=C/c1ccc[nH]1)CO2 (configuration not stated),2890
3,O=C(COc1c(Cl)cc(Cl)cc1Cl)N/N=C/c1ccc[nH]1,110
4,O=C(COc1ccc(Cl)cc1Cl)N/N=C/c1ccc[nH]1,2210
5,O=C(COc1cc(Cl)ccc1Cl)N/N=C/c1ccc[nH]1,920
6,O=C(N/N=C/c1ccc[nH]1)c1cc2ccccc2o1,180

# Tested on: not listed separately
# Assay: as above
# Details: HMLE_shTWIST viability, CellTiter-Glo luminescence, 72 h
# Summary of the method: as §1
row,SMILES,outcome
1,O=C(COc1ccc(Cl)cc1Cl)N/N=C/c1cnc[nH]1,inactive
